A selection: hits, their analogues and other compounds. The true share with any hit is near 2.5%.
PRMT1 FP inh: blocks human protein arginine methyltransferase 1; Q99873; recombinant PRMT1, activity-based probe fluorescence polarization; inhibition, % at 2.79 µM; actives 1.3% (n = 370,000); AID 652257;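 active = inhibition above about 21% made by adding two undisclosed values, limit read from the data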
Target sequence (Q99873 whole entry, looked up): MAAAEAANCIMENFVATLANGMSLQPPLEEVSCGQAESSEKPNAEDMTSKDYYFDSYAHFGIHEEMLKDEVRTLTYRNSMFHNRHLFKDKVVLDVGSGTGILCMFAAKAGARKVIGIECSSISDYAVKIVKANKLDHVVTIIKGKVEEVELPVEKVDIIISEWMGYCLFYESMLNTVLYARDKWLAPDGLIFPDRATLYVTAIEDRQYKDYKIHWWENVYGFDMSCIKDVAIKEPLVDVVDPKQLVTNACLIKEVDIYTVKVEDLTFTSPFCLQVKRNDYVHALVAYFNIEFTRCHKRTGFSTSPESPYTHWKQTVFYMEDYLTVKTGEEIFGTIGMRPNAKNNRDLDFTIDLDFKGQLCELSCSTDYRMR
TCR CD3 inh: human TCR-CD3 binding inhibition; AID 651800; inhibition, % at 9.4 µM; TAMRA-labeled TCR probe fluorescence, biochemical; actives 0.37% (n = 360,000); in the data active = inhibition above about 19%;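 also: recombinant mutant TCR 2C K166C tagged with TAMRA read by polarization; 0% = receptor in buffer alone and 100% = receptor with positive control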
SIAE inh: inhibitors of human sialic acid acetylesterase SIAE | actives 0.69% (n = 370,000) | AID 1053197 | SIAE FP-Rh probe binding, fluorescence polarization | inhibition, % at 9.66 µM | Q9HAT2;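 active = inhibition above a cutoff: mean of compounds within the control limits plus 3 SD of those, cut at about 17% in these data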;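 also: 0% = plate median of compound wells and 100% = probe without SIAE protein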
HTRA1 inhibitor: inhibitors of human serine peptidase HTRA1; Q92743; recombinant HTRA1, FP-rhodamine activity-based probe, fluorescence polarization; inhibition, % at 5.96 µM; actives 0.5% (n = 340,000); AID 504803; in the data active = inhibition above about 36%;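 also: 0% = enzyme with DMSO and 100% = wells lacking enzyme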
mABHD4 FP: inhibits mouse alpha/beta hydrolase domain 4; Q8VD66; actives 0.54% (n = 370,000); inhibition, % at 8.92 µM; purified mABHD4, FP-Rh probe fluorescence polarization;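 active = inhibition exceeding the mean over every tested compound plus 3 SD, cut at about 30% in these data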;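 also: 0% = plate median of compound wells and 100% = S159A mutant with DMSO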
Target sequence (Q8VD66 whole entry, looked up, the tested form may be a part): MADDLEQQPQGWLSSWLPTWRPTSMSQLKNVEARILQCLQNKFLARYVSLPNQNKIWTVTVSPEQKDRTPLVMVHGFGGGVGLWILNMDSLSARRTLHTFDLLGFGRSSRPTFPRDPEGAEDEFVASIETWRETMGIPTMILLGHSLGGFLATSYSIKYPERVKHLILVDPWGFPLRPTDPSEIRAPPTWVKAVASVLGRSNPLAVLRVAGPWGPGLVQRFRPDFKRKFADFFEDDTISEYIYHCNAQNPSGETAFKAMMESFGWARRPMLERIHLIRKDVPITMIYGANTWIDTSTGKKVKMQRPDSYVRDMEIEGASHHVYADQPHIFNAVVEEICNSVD
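Doses – 8.92 µM, single dose · Material – wild-type mouse ABHD4 protein · Replication – single well per compound (singlicate) · Measure – percent inhibition of probe binding, normalized to plate controls · Schedule – 45 min compound pre-incubation plus 60 min probe step, 25 °C · Detection – fluorescence polarization with parallel and perpendicular emission, 525/598 nm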
SIAE confirm: confirmation of human SIAE inhibitors | shares compounds with SIAE inh | SIAE FP-Rh activity-based probe, fluorescence polarization | inhibition, % at 9.66 µM | actives 13% (n = 2,300) | AID 1117263;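 active = mean inhibition of the replicates above the hit cutoff set in the primary screen, cut at about 17% in these data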;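 also: 0% = SIAE with DMSO and probe and 100% = probe without SIAE; inhibitors lower polarization as more probe stays unbound to SIAE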
* = called active by the depositor.

What do the screens show for `O=C(Cn1nnc2ccccc21)OCC(=O)c1ccccc1`?
PRMT1 FP inh: 4.1; TCR CD3 inh: 2.2; SIAE inh: 18.8*; HTRA1 inhibitor: -0.5; mABHD4 FP: 0.4; SIAE confirm: -3.0

How did O=C1CSC(=S)N1/N=C/c1c(F)cccc1F do in these assays?
PRMT1 FP inh: 17.2; TCR CD3 inh: -0.1; SIAE inh: 2.4; HTRA1 inhibitor: 0.3; mABHD4 FP: 7.0

Results for CCC1ON(c2ccccc2)C2c3nc4ccccc4n3CC12 (stereo unspecified) ?
PRMT1 FP inh: -1.4; TCR CD3 inh: -1.9; SIAE inh: 5.7; HTRA1 inhibitor: 4.2; mABHD4 FP: 4.6

How did Cc1ccc(-n2ccnc(SCC(=O)NC3CCCC3)c2=O)cc1Cl do in these assays?
PRMT1 FP inh: 14.8; TCR CD3 inh: 0.1; SIAE inh: 17.4*; HTRA1 inhibitor: 1.2; mABHD4 FP: 9.2; SIAE confirm: -9.1

How did Nc1ccc2ncccc2c1 do in these assays?
PRMT1 FP inh: 2.4; TCR CD3 inh: -9.0; SIAE inh: -3.2; HTRA1 inhibitor: 0.1; mABHD4 FP: 6.0

How did CCC(=O)Nc1sc(Cc2ccccc2)c(C)c1C(N)=O do in these assays?
PRMT1 FP inh: 11.1; TCR CD3 inh: 3.4; SIAE inh: -7.2; HTRA1 inhibitor: -4.8; mABHD4 FP: -10.2

What do the screens show for `NC(=O)CC(NC(=O)Cc1ccc(Cl)cc1)c1ccc(NC2CCCCC2)c([N+](=O)[O-])c1` (stereo unspecified)?
PRMT1 FP inh: -1.8; TCR CD3 inh: -4.3; SIAE inh: 20.0*; HTRA1 inhibitor: -2.4; mABHD4 FP: -1.9; SIAE confirm: -7.8

What do the screens show for `COc1ccc(-n2sc3c(c2=S)-c2cc(OC)ccc2NC3(C)C)cc1`?
PRMT1 FP inh: -1.0; TCR CD3 inh: 2.2; SIAE inh: 12.9; HTRA1 inhibitor: 8.8; mABHD4 FP: 6.2

How did CCCN(CCC)Cc1c(C(=O)N/N=C/c2ccco2)nnn1-c1nonc1N do in these assays?
PRMT1 FP inh: -7.4; TCR CD3 inh: -3.0; SIAE inh: 17.2*; HTRA1 inhibitor: -19.0; mABHD4 FP: 2.4; SIAE confirm: 5.5

How did COc1ccc(/C=C/C(=O)c2cc3c(cc2N)OCO3)cc1 do in these assays?
PRMT1 FP inh: -5.2; TCR CD3 inh: -0.2; SIAE inh: 9.2; HTRA1 inhibitor: 5.8; mABHD4 FP: 8.6

Results for COc1ccc2nc(SCc3cnc(C)nc3N)[nH]c2c1 ?
PRMT1 FP inh: 1.2; TCR CD3 inh: 4.0; SIAE inh: 19.1*; HTRA1 inhibitor: 1.3; mABHD4 FP: 9.6; SIAE confirm: -3.9

How did COc1ccc2[nH]c3c(N4CCC(O)(c5cccc(C(F)(F)F)c5)CC4)ncnc3c2c1 do in these assays?
PRMT1 FP inh: 2.2; TCR CD3 inh: -4.3; SIAE inh: 17.8*; HTRA1 inhibitor: -14.1; mABHD4 FP: 17.7; SIAE confirm: 14.8

What do the screens show for `CC(=O)NNC(=O)CCn1nnc(-c2ccc(Cl)cc2)n1`?
PRMT1 FP inh: -3.2; TCR CD3 inh: -1.9; SIAE inh: 20.9*; HTRA1 inhibitor: -3.5; mABHD4 FP: -1.8; SIAE confirm: 5.0

Results for O=C(Nc1ccc(N2CCCC2)cc1)c1ccc(Cl)cc1Cl ?
PRMT1 FP inh: -4.4; TCR CD3 inh: 2.5; SIAE inh: 11.1; HTRA1 inhibitor: 8.3; mABHD4 FP: 3.4

What do the screens show for `COc1ccc(OC)c(Nc2nc(NCCO)c3ccccc3n2)c1`?
PRMT1 FP inh: 1.1; TCR CD3 inh: 2.0; SIAE inh: 5.1; HTRA1 inhibitor: 10.3; mABHD4 FP: 3.4

What do the screens show for `CC1(c2ccc(Cl)cc2Cl)NC(=O)N(CC(=O)Nc2ccc3[nH]c(=O)[nH]c3c2)C1=O` (stereo unspecified)?
PRMT1 FP inh: -2.2; TCR CD3 inh: 10.9; SIAE inh: 24.0*; HTRA1 inhibitor: -3.1; mABHD4 FP: 2.5; SIAE confirm: 1.9

How did COc1ccc(NC(=O)Nc2ccc3c(c2)N(C)C(=O)CS3)cc1Cl do in these assays?
PRMT1 FP inh: -3.2; TCR CD3 inh: -2.3; SIAE inh: 26.7*; HTRA1 inhibitor: 1.0; mABHD4 FP: 9.6; SIAE confirm: -2.6

What do the screens show for `c1ccc(CN2CCN(CCOCCOc3ccc4c(c3)CCC4)CC2)cc1`?
PRMT1 FP inh: -6.4; TCR CD3 inh: -5.0; SIAE inh: -3.8; HTRA1 inhibitor: 6.1; mABHD4 FP: 16.8

How did O=C(/C=C/c1ccc(O)c(O)c1)OC(Cc1ccc(O)c(O)c1)C(=O)O (stereo unspecified) do in these assays?
PRMT1 FP inh: 19.7; TCR CD3 inh: 3.8; SIAE inh: 7.3; HTRA1 inhibitor: 9.3; mABHD4 FP: 28.5

What do the screens show for `CC1(C)CC(=O)C2=C(C1)N(c1ccc(F)cc1)C(N)=C(C#N)C2c1cccs1` (stereo unspecified)?
PRMT1 FP inh: 0.2; TCR CD3 inh: -5.1; SIAE inh: 30.8*; HTRA1 inhibitor: -14.3; mABHD4 FP: -6.2; SIAE confirm: -4.5

Results for S=C(NCCCc1cnc[nH]1)NCCCN(Cc1ccc(Cl)cc1)c1ccc(Br)cn1 ?
PRMT1 FP inh: -0.4; TCR CD3 inh: -2.8; SIAE inh: 17.4*; mABHD4 FP: 9.5; SIAE confirm: 26.7*

What do the screens show for `CCC(=O)N1N=C(c2ccc(NS(=O)(=O)c3ccccc3)cc2)CC1c1ccco1` (stereo unspecified)?
PRMT1 FP inh: 5.7; TCR CD3 inh: -6.8; SIAE inh: -1.9; HTRA1 inhibitor: 3.1; mABHD4 FP: -7.2

How did O=C(CCCCCN1C(=O)c2ccccc2C1=O)Nc1cccc(O)c1 do in these assays?
PRMT1 FP inh: -1.2; TCR CD3 inh: 6.1; SIAE inh: 3.1; HTRA1 inhibitor: 3.3; mABHD4 FP: -0.2

How did CC(C)(Oc1ccc(Cl)cc1)C(=O)O/N=C(\N)c1ccncc1 do in these assays?
PRMT1 FP inh: 0.2; TCR CD3 inh: 1.8; SIAE inh: 17.9*; HTRA1 inhibitor: -7.3; mABHD4 FP: -1.4; SIAE confirm: 0.9

Results for O=C(/C=C(\Nc1ccc(F)cc1)c1ccccc1)c1ccccc1 ?
PRMT1 FP inh: -0.5; TCR CD3 inh: 0.3; SIAE inh: -5.1; mABHD4 FP: 3.7

How did Cc1cc(C)nc(SCC(=O)NN=Cc2ccc(C)o2)n1 do in these assays?
PRMT1 FP inh: 3.2; TCR CD3 inh: -6.2; SIAE inh: 18.3*; HTRA1 inhibitor: 0.0; mABHD4 FP: 8.1; SIAE confirm: 6.0

What do the screens show for `Cc1[nH]c2ccccc2c1/C=N/NC(=S)NCc1ccccc1`?
PRMT1 FP inh: 1.1; TCR CD3 inh: -2.5; SIAE inh: 21.5*; HTRA1 inhibitor: 24.3; mABHD4 FP: 18.8; SIAE confirm: 19.4*

What do the screens show for `CN(C)c1ccc(CNc2nc3cc(-c4ccc(F)cc4)sc3c(=O)n2C)cc1`?
PRMT1 FP inh: -4.6; TCR CD3 inh: 0.9; SIAE inh: 17.4*; mABHD4 FP: -7.0; SIAE confirm: 2.6
